ChEMBL document CHEMBL3580567 (J Med Chem, 2015)
The source made the active and inactive calls. The rule behind the calls is not given here.

Legend:
[1] = molecular target: T1, Melatonin receptor type 1B (Homo sapiens, UniProt P49286); assay: Displacement of 2-[125I]-iodomelatonin from human melatonin receptor-2 transfected in CHO cell membranes after 120 mins
T1 sequence (P49286 whole entry): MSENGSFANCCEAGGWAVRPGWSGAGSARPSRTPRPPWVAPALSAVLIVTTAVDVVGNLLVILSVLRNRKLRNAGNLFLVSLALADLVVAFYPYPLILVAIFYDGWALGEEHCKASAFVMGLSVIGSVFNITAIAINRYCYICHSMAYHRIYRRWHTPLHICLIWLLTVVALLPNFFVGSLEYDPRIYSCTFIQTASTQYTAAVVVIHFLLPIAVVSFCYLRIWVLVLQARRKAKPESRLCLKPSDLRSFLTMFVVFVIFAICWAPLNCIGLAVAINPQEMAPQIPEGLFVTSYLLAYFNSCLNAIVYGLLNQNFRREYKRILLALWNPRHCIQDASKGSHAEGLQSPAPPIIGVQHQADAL

Homo sapiens = species on record: Homo sapiens; assay: Selectivity ratio of Ki for human melatonin receptor-1 to Ki for human melatonin receptor-2
[2] = Induction of primary neuronal stem cell differentiation derived from subgranular zone of dentate gyrus of Wistar rat hippocampus assessed as upregulation of TuJ1 expression incubated for 7 days followed by 48 hrs incubation in presence of serum and absence of EGF by DAPI staining-based fluorescence microscopic analysis; format: functional, tissue-based; conditions: Primary neuron
How it was run: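 Neurospheres came from the SGZ of the dentate gyrus of adult male Wistar rats (8-12 weeks). They were grown in DMEM/F12 with 10 ng/mL EGF, 10 ng/mL FGF and B27. After 3 days, cultures were treated with compounds for 7 days. They were then plated on poly-L-lysine coverslips for 48 h with serum and without growth factors. Cells were immunostained for TuJ1 and MAP-2 with DAPI nuclei. Positive cells were counted by fluorescence microscopy in five NS per condition over three independent experiments. Untreated cultures gave basal values.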

[3] = molecular target: Glycogen synthase kinase-3 beta (Homo sapiens) (UniProt P49841); assay: Binding affinity to GSK-3beta receptor (unknown origin) at 10 uM
Chain of Glycogen synthase kinase-3 beta (Homo sapiens) (P49841 whole entry, looked up): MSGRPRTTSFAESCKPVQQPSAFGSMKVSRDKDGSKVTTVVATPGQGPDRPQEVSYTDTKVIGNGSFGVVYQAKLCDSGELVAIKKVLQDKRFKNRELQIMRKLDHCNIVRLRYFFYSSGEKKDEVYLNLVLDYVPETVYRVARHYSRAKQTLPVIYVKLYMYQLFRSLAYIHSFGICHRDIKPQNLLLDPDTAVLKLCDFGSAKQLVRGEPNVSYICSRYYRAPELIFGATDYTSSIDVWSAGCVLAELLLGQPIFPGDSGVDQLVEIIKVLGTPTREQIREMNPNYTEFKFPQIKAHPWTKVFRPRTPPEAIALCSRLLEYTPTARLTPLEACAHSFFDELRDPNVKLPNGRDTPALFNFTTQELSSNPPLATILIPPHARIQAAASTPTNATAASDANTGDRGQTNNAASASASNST

[4] = molecular target: Cannabinoid receptor 1 (Homo sapiens) (UniProt P21554); assay: Binding affinity to CB1 receptor (unknown origin) at 10 uM
Chain of Cannabinoid receptor 1 (Homo sapiens) (P21554 whole entry): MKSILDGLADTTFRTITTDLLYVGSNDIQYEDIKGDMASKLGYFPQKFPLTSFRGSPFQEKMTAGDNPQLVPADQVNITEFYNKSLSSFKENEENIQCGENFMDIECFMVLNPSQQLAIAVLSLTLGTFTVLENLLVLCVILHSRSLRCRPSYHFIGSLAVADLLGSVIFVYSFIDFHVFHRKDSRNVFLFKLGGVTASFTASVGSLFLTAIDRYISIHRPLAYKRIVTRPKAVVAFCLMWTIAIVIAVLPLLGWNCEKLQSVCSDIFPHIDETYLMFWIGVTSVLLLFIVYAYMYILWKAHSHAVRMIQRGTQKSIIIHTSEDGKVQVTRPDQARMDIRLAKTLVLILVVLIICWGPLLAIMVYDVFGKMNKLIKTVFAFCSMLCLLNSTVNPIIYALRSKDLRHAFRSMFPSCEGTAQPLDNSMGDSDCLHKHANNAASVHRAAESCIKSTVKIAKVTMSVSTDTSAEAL

[5] = molecular target: T2, 5-hydroxytryptamine receptor 1A (Homo sapiens) (UniProt P08908); assay: Binding affinity to 5HT-1A receptor (unknown origin) at 10 uM
T2 sequence (whole entry): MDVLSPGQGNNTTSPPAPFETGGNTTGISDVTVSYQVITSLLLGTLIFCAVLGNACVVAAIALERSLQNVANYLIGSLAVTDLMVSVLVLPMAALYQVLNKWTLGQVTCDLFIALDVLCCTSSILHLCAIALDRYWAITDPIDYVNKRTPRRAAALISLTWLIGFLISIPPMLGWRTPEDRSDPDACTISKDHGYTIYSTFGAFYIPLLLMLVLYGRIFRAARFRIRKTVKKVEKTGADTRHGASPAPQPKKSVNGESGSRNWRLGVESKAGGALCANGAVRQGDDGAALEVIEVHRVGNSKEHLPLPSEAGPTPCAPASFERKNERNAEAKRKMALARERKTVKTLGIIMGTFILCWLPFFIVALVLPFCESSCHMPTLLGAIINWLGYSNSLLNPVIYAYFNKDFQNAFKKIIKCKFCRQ

[6] = molecular target: T3, Retinoic acid receptor alpha (Homo sapiens) (UniProt P10276); assay: Binding affinity to RARalpha (unknown origin) at 10 uM
T3 sequence (whole entry): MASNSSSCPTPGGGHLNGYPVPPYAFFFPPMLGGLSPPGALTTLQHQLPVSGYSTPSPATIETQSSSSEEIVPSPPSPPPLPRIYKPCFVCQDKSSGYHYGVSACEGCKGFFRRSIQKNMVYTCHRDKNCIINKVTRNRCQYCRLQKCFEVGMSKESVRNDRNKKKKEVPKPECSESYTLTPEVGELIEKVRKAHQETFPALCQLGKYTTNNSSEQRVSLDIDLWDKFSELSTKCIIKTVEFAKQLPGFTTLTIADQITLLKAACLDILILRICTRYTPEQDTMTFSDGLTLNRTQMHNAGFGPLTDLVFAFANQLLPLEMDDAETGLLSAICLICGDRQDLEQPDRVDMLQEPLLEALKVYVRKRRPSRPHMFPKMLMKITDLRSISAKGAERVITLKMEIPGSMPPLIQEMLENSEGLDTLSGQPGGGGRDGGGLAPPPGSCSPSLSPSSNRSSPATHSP

[7] = molecular target: T1, Melatonin receptor type 1B; assay: Agonist activity at human recombinant melatonin receptor-2 expressed in CHO cells assessed as decrease of cAMP level after 10 mins by HTRF assay; format: functional, cell-based
How it was run: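 Functional agonist profiling was done by CEREP on cells expressing human recombinant MT receptors. MT1 was read by cellular dielectric spectroscopy and MT2 by homogeneous time-resolved fluorescence. The protocols are those on the company website.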

- Ki [1]: 190 nM
- Ratio Ki (Homo sapiens): 3.6
- Activity [3]: inactive
- Activity [4]: inactive
- Activity [5]: inactive
- Activity [6]: inactive
- EC50 [7]: 1600 nM
Structure (SMILES): COc1ccc2[nH]cc(CCc3nnc(C)o3)c2c1
- Activity [2]: Dose-dependent effect
